Among the data in ChEMBL document CHEMBL1152935, “Synthesis and structure-activity relationships of radicicol derivatives and WNT-5A expression inhibitory activity” (Bioorg Med Chem, 2009) are IC50 and CC50 values, retold here.

A short description of data set [1]: Inhibition of WNT5A mRNA expression in human dermal papilla cells after 24 hrs by quantigene assay. Type of data set: functional, cell-based. In outline:
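Human dermal papilla cells (gift, fifth subculture) in MEM with 12% FBS, seeded at 1 × 10⁴ cells/well, cultured overnight, then exposed 24 h to compounds or no-compound medium. WNT-5A mRNA quantified by branched-DNA QuantiGene: lysates on capture plate, WNT-5A probes 53 °C 20 h, amplifier then alkaline phosphatase probe each 46 °C 1 h, Lumi-Phos Plus 46 °C 30 min, luminescence read. IC50 reported.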

The nature of data set [2]: Cytotoxicity against human dermal papilla cells by Alamar blue assay. The format is cell-based. Conditions: read-out: TC50 (the source's name). Summed up: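 Dermal papilla cells seeded at 5 × 10³ cells/well, grown 16 h in MEM with 12% FBS, then given medium with or without test compounds for 24 h. Medium swapped for one containing 10% Alamar Blue and cells cultured 4 h more; fluorescence read at Ex 544 nm/Em 590 nm. TC50 reported.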
(In general: Resazurin is reduced to fluorescent resorufin, in cell work by metabolically active cells.)

Data set [3] is described as follows: Inhibition of HSP90.

One may read the IC50 as the concentration needed to halve the response being measured. As to `C[C@@H]1C[C@H]2O[C@@H]2C/C=C/C[C@H](O)Cc2c(Cl)c(O)cc(O)c2C(=O)O1`, in data set [1] (Homo sapiens, 24 h), the IC50 is more than 50 µM.
Take `CC(=O)S[C@@H]1/C=C\CC(=O)Cc2c(Cl)c(O)cc(O)c2C(=O)O[C@H](C)C[C@H]2O[C@@H]21`: in data set [1] (Homo sapiens, 24 h), inhibition was half-maximal at 0.5 µM (IC50). Also, the CC50 in data set [2] is more than 100 µM.
Consider `C[C@@H]1C[C@H]2O[C@@H]2C/C=C/C[C@@H](O)Cc2c(Cl)c(O)cc(O)c2C(=O)O1`, for which the IC50 in data set [1] (Homo sapiens, 24 h) was more than 50 µM.
For `C[C@@H]1C[C@H]2O[C@@H]2CCCC[C@H](O)Cc2c(Cl)c(O)cc(O)c2C(=O)O1`, the midpoint of inhibition in data set [1] (Homo sapiens, 24 h), the IC50, lay at 5.89 µM. Further, the CC50 in data set [2] is more than 100 µM.
The compound `C[C@@H]1C/C=C/CC/C=C/[C@@H](O)Cc2cc(O)cc(O)c2C(=O)O1` displayed an IC50 in data set [1] (Homo sapiens, 24 h) of more than 50 µM.
The same measure, in the same setting: for `COc1cc(O)c2c(c1Cl)C[C@@H](O)/C=C/CC[C@H]1O[C@@H]1C[C@@H](C)OC2=O` the value was more than 100 µM.
Regarding `C[C@@H]1C[C@@H](O)C/C=C\CCC(=O)Cc2c(Cl)c(O)cc(O)c2C(=O)O1`, the IC50 in data set [1] (Homo sapiens, 24 h) is more than 50 µM.
`C[C@@H]1C[C@H]2O[C@@H]2CCCCC(=O)Cc2c(Cl)c(O)cc(O)c2C(=O)O1` [TETRAHYDRORADICICOL] had an IC50 in data set [1] (Homo sapiens, 24 h) of 2.24 µM. Moreover, in data set [2], the CC50 is more than 100 µM.
`C[C@@H]1C[C@H]2O[C@@H]2\C=C/C=C/C(=N/OCc2ccccc2)Cc2c(Cl)c(O)cc(O)c2C(=O)O1` came in with an IC50 in data set [1] (Homo sapiens, 24 h) of 0.06 µM. For the same compound, in data set [2], the CC50 is 42.1 µM.
`C[C@@H]1C[C@@H](O)C(Cl)/C=C\C=C\C(=O)Cc2c(Cl)c(O)cc(O)c2C(=O)O1` (single isomer, unassigned) registered an IC50 in data set [1] of 13.3 µM. Further, in data set [2], the CC50 was 42 µM.
As to `C[C@@H]1C[C@H]2O[C@@H]2/C=C\C=C\[C@H](O)Cc2c(Cl)c(O)cc(O)c2C(=O)O1`, it took 2.07 µM to reach half-maximal inhibition in data set [1] (Homo sapiens, 24 h) (IC50). The CC50 in data set [2] was more than 100 µM.
`C[C@@H]1C[C@H]2O[C@@H]2CC/C=C/C(=O)Cc2cc(O)cc(O)c2C(=O)O1` [MONOCILLIN III] displayed an IC50 in data set [1] (Homo sapiens, 24 h) of 9.43 µM. For the same compound, the CC50 in data set [2] was found to be 28.9 µM.
`C[C@@H]1C[C@H]2O[C@@H]2/C=C\C=C\C(=O)Cc2c(Cl)c(O)cc(O)c2C(=O)O1` [RADICICOL]: in data set [1] (Homo sapiens, 24 h), the IC50 stood at 0.19 µM. Further, the CC50 in data set [2] turned out to be 15.3 µM.
In the same order, the values of `C[C@@H]1C[C@H]2O[C@@H]2\C=C/C=C/C(=N\OCc2ccccc2)Cc2c(Cl)c(O)cc(O)c2C(=O)O1` are 0.51 µM and 65.6 µM.
`C[C@@H]1C[C@H]2O[C@@H]2CC/C=C/[C@H](O)Cc2cc(O)cc(O)c2C(=O)O1`: in data set [1] (Homo sapiens, 24 h), inhibition was half-maximal at 13.2 µM (IC50). Moreover, the CC50 in data set [2] was more than 100 µM.
For the compound `C[C@@H]1C[C@@H](O)[C@H](Cl)/C=C\C=C\C(=O)Cc2c(Cl)c(O)cc(O)c2C(=O)O1`, in data set [1], the IC50 is more than 50 µM.
As for `C[C@H]1C[C@H]2O[C@@H]2CC/C=C/C(=O)Cc2c(Cl)c(O)cc(O)c2C(=O)O1` [POCHONIN A], the IC50 in data set [1] (Homo sapiens, 24 h) was 2.64 µM; in data set [3], 0.09 µM. For the same compound, the CC50 in data set [2] amounted to 57.3 µM.
For `C[C@@H]1CC(O)C2C=CC(CC(=O)Cc3c(Cl)c(O)cc(O)c3C(=O)O1)O2` (stereo partly drawn), the IC50 in data set [1] (Homo sapiens, 24 h) was more than 50 µM.
The same measure, in the same setting: the same measure for `C[C@@H]1C[C@@H](O)CCCCCC(=O)Cc2c(Cl)c(O)cc(O)c2C(=O)O1`: more than 50 µM; for `C[C@@H]1CCCCCCCC(=O)Cc2cc(O)cc(O)c2C(=O)O1`: more than 50 µM.
Compound `CO/N=C1/C=C/C=C\[C@H]2O[C@@H]2C[C@@H](C)OC(=O)c2c(O)cc(O)c(Cl)c2C1` came in with an IC50 in data set [1] (Homo sapiens, 24 h) of 1.22 µM. The CC50 in data set [2] was more than 100 µM.
In the same order, the values of `CO\N=C1/C=C/C=C\[C@H]2O[C@@H]2C[C@@H](C)OC(=O)c2c(O)cc(O)c(Cl)c2C1` are 0.15 µM and more than 100 µM.
Consider `CC(=O)S[C@@H]1/C=C/CC(=O)Cc2c(Cl)c(O)cc(O)c2C(=O)O[C@H](C)C[C@H]2O[C@@H]21`, for which, in data set [1] (Homo sapiens, 24 h), half-maximal inhibition (IC50) required 2.34 µM. In data set [2], the CC50 is more than 100 µM.
Compound `C[C@@H]1C[C@@H](O)CC/C=C/CC(=O)Cc2c(Cl)c(O)cc(O)c2C(=O)O1` returned a half-inhibitory concentration (IC50) in data set [1] (Homo sapiens, 24 h) of more than 50 µM.
In data set [1] (Homo sapiens, 24 h), `C[C@@H]1C[C@H]2O[C@@H]2CCCC[C@@H](O)Cc2c(Cl)c(O)cc(O)c2C(=O)O1` yielded an IC50 of more than 100 µM. The CC50 in data set [2] is more than 100 µM.
With `C[C@@H]1C[C@H]2O[C@@H]2C/C=C/CC(=O)Cc2c(Cl)c(O)cc(O)c2C(=O)O1`, the IC50 in data set [1] (Homo sapiens, 24 h) came out at 7.69 µM. For the same compound, the CC50 in data set [2] is more than 100 µM.
In the same order, the values of `CC(=O)Oc1cc(OC(C)=O)c2c(c1Cl)CC(=O)/C=C/C=C\[C@H]1O[C@@H]1C[C@@H](C)OC2=O` [RADICICOL DIACETATE] are 0.3 µM and 29.1 µM.
For `C[C@@H]1C[C@@H](O)[C@@H](O)/C=C\C=C\C(=O)Cc2c(Cl)c(O)cc(O)c2C(=O)O1`, the IC50 in data set [1] (Homo sapiens, 24 h) was more than 50 µM.
In data set [1] (Homo sapiens, 24 h), `C[C@@H]1C[C@H]2O[C@@H]2\C=C/C=C/C(=N\O)Cc2c(Cl)c(O)cc(O)c2C(=O)O1` yielded an IC50 of 0.26 µM. Also, in data set [2], the CC50 came to 89.5 µM.
In the same order, the values of `C[C@@H]1C[C@H]2O[C@@H]2/C=C\C=C\C(=O)Cc2cc(O)cc(O)c2C(=O)O1` [MONOCILLIN I] are 1.93 µM and 2.9 µM.
Compound `C[C@@H]1C[C@H]2O[C@@H]2CCCCC(=O)Cc2cc(O)cc(O)c2C(=O)O1` [TETRAHYDROMONOCILLIN I] gave an IC50 in data set [1] (Homo sapiens, 24 h) of 15 µM. This lies in the double-digit micromolar range.
Same read-out and setting: for `CC(=O)Oc1cc(OC(C)=O)c2c(c1Cl)CC(OC(C)=O)/C=C/CC[C@H]1O[C@@H]1C[C@@H](C)OC2=O` (stereo partly drawn) the value was more than 100 µM.
In data set [1] (Homo sapiens, 24 h), `C[C@@H]1C[C@H]2OC(=O)O[C@H]2/C=C\C=C\C(=O)Cc2c(Cl)c(O)cc(O)c2C(=O)O1` returned an IC50 of 15.7 µM. Besides, the CC50 in data set [2] is 28.1 µM.
On to `COc1cc(OC)c2c(c1Cl)CC(=O)/C=C/C=C\[C@H]1O[C@@H]1C[C@@H](C)OC2=O` [DIMETHYL RADICICOL], for which the midpoint of inhibition in data set [1] (Homo sapiens, 24 h), the IC50, lay at 3.76 µM. For the same compound, the CC50 in data set [2] turned out to be 8.4 µM.
Regarding `C[C@@H]1C[C@H]2S[C@@H]2/C=C\C=C\C(=O)Cc2c(Cl)c(O)cc(O)c2C(=O)O1`, half-maximal inhibition in data set [1] (Homo sapiens, 24 h) (IC50) required 9.13 µM. Also, the CC50 in data set [2] was 28.2 µM.
The compound `COc1cc(OC)c2c(c1Cl)C[C@@H](O)/C=C/CC[C@H]1O[C@@H]1C[C@@H](C)OC2=O` had an IC50 in data set [1] (Homo sapiens, 24 h) of more than 100 µM.
Regarding `C[C@@H]1C[C@H]2O[C@@H]2[C@H](Sc2ccccc2)CCCC(=O)Cc2c(Cl)c(O)cc(O)c2C(=O)O1`, the IC50 in data set [1] (Homo sapiens, 24 h) was more than 50 µM. For the same compound, in data set [2], the CC50 is more than 50 µM.
`C[C@@H]1C/C=C/CC/C=C/[C@H](O)Cc2cc(O)cc(O)c2C(=O)O1` showed an IC50 in data set [1] (Homo sapiens, 24 h) of more than 50 µM.
Turning to `C[C@@H]1C[C@H]2O[C@@H]2CC/C=C/[C@@H](O)Cc2c(Cl)c(O)cc(O)c2C(=O)O1`, the IC50 in data set [1] (Homo sapiens, 24 h) is more than 100 µM. Besides, in data set [2], the CC50 is more than 100 µM.
`C[C@@H]1C[C@H]2O[C@@H]2C(Sc2ccccc2)/C=C\CC(=O)Cc2c(Cl)c(O)cc(O)c2C(=O)O1` (stereo partly drawn): the IC50 in data set [1] (Homo sapiens, 24 h) was found to be 0.27 µM. Further, in data set [2], the CC50 was more than 50 µM.
Turning to `C[C@@H]1C[C@H]2O[C@@H]2CC/C=C/[C@H](O)Cc2c(Cl)c(O)cc(O)c2C(=O)O1`, the IC50 in data set [1] (Homo sapiens, 24 h) is 1.89 µM. Further, the CC50 in data set [2] is more than 100 µM.
